Test results taken from ChEMBL document CHEMBL5724801, “EUbOPEN Chemogenomics Library - Multiplex” (2024).
Where “and” joins values, the source holds several entries; their conditions need not be identical. Equal values may be shown once.

Columns and labels:
HEK-293T = assay: Multiplex assay against HEK293T; format: toxicity, cell-based; conditions: human
How it was run: (§1)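 At seeding, live cells were stained with Hoechst33342, BioTracker Green Microtubule Cytoskeleton Dye, MitoTracker Red and Annexin V Alexa Fluor 680. After compound addition they were imaged on a CQ1 microscope at 37°C and 5% CO2, and CellPathfinder machine-learning gating sorted them into Hoechst high-intensity objects or normal cells, with normal cells further split into healthy, pyknosed or fragmented nuclei and pyknosed cells into mitotic or apoptotic. Tubulin, mitochondrial-mass and membrane-permeability phenotypes are given as per cents of cells with healthy nuclei.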

U2OS = assay: Multiplex assay against U2OS; format: toxicity, cell-based; conditions: human; how it was run: as §1
[1] = 12 h, 1 µM, compound concentration 1 uM
[2] = 12 h, 10 µM, compound concentration 10 uM
[3] = 24 h, 1 µM, compound concentration 1 uM
[4] = 24 h, 10 µM, compound concentration 10 uM
[5] = 48 h, 1 µM, compound concentration 1 uM
[6] = 48 h, 10 µM, compound concentration 10 uM

`COc1cc2nc(N3CCN(C(=O)c4ccco4)CC3)nc(N)c2cc1OC.Cl` [PRAZOSIN HYDROCHLORIDE] was tested, and the “Population Apoptotic (%)” value (HEK-293T; [1]) was 32% and 56%, the “Population Fragmented Nuclei (%)” value (HEK-293T; [1]) was 10% and 6% and the “Population Healthy Nuclei (%)” value (HEK-293T; [1]) was 77%. For the same compound, the “Population Hoechst High Intensity Objects (%)” value (HEK-293T; [1]) was 6%, the “Population Membrane Permeable-Phenotype (%)” value (HEK-293T; [1]) was 0% and the “Population Mitochondria Different-Phenotype (%)” value (HEK-293T; [1]) was 35% and 66%. The “Population Mitotic Cells (%)” value (HEK-293T; [1]) was 67% and 43%, the “Population Normal (%)” value (HEK-293T; [1]) was 93% and the “Population Pyknosed Nuclei (%)” value (HEK-293T; [1]) was 11% and 16%. For the same compound, the “Population Tubulin-Different-Phenotype (%)” value (HEK-293T; [1]) was 23% and 22%, the “Total Cell Count” value (HEK-293T; [1]) was 448 and 290 and the “Population Apoptotic (%)” value (HEK-293T; [2]) was 38% and 55%. For the same compound, the “Population Fragmented Nuclei (%)” value (HEK-293T; [2]) was 9% and 5%, the “Population Healthy Nuclei (%)” value (HEK-293T; [2]) was 75% and 77% and the “Population Hoechst High Intensity Objects (%)” value (HEK-293T; [2]) was 10% and 9%. The “Population Membrane Permeable-Phenotype (%)” value (HEK-293T; [2]) was 0%, the “Population Mitochondria Different-Phenotype (%)” value (HEK-293T; [2]) was 62% and 61% and the “Population Mitotic Cells (%)” value (HEK-293T; [2]) was 61% and 44%. For the same compound, the “Population Normal (%)” value (HEK-293T; [2]) was 89% and 90%, the “Population Pyknosed Nuclei (%)” value (HEK-293T; [2]) was 14% and 16% and the “Population Tubulin-Different-Phenotype (%)” value (HEK-293T; [2]) was 45% and 25%. For the same compound, the “Total Cell Count” value (HEK-293T; [2]) was 348 and 404, the “Population Apoptotic (%)” value (HEK-293T; [3]) was 38% and 51% and the “Population Fragmented Nuclei (%)” value (HEK-293T; [3]) was 9%. The “Population Healthy Nuclei (%)” value (HEK-293T; [3]) was 82% and 80%, the “Population Hoechst High Intensity Objects (%)” value (HEK-293T; [3]) was 3% and 5% and the “Population Membrane Permeable-Phenotype (%)” value (HEK-293T; [3]) was 0%. For the same compound, the “Population Mitochondria Different-Phenotype (%)” value (HEK-293T; [3]) was 25% and 45%, the “Population Mitotic Cells (%)” value (HEK-293T; [3]) was 61% and 48% and the “Population Normal (%)” value (HEK-293T; [3]) was 96% and 94%. For the same compound, the “Population Pyknosed Nuclei (%)” value (HEK-293T; [3]) was 7% and 10%, the “Population Tubulin-Different-Phenotype (%)” value (HEK-293T; [3]) was 10% and 16% and the “Total Cell Count” value (HEK-293T; [3]) was 660 and 364. The “Population Apoptotic (%)” value (HEK-293T; [4]) was 50% and 54%, the “Population Fragmented Nuclei (%)” value (HEK-293T; [4]) was 12% and 11% and the “Population Healthy Nuclei (%)” value (HEK-293T; [4]) was 77% and 78%. For the same compound, the “Population Hoechst High Intensity Objects (%)” value (HEK-293T; [4]) was 5%, the “Population Membrane Permeable-Phenotype (%)” value (HEK-293T; [4]) was 0% and 1% and the “Population Mitochondria Different-Phenotype (%)” value (HEK-293T; [4]) was 40% and 42%. The “Population Mitotic Cells (%)” value (HEK-293T; [4]) was 50% and 45%, the “Population Normal (%)” value (HEK-293T; [4]) was 94% and the “Population Pyknosed Nuclei (%)” value (HEK-293T; [4]) was 9% and 10%. For the same compound, the “Population Tubulin-Different-Phenotype (%)” value (HEK-293T; [4]) was 32% and 20%, the “Total Cell Count” value (HEK-293T; [4]) was 463 and 534 and the “Population Apoptotic (%)” value (HEK-293T; [5]) was 36% and 38%. The “Population Fragmented Nuclei (%)” value (HEK-293T; [5]) was 17% and 16%, the “Population Healthy Nuclei (%)” value (HEK-293T; [5]) was 76% and the “Population Hoechst High Intensity Objects (%)” value (HEK-293T; [5]) was 1% and 2%. The “Population Membrane Permeable-Phenotype (%)” value (HEK-293T; [5]) was 1% and 0%, the “Population Mitochondria Different-Phenotype (%)” value (HEK-293T; [5]) was 16% and 23% and the “Population Mitotic Cells (%)” value (HEK-293T; [5]) was 63% and 61%. For the same compound, the “Population Normal (%)” value (HEK-293T; [5]) was 98% and 97%, the “Population Pyknosed Nuclei (%)” value (HEK-293T; [5]) was 5% and 6% and the “Population Tubulin-Different-Phenotype (%)” value (HEK-293T; [5]) was 8% and 9%. The “Total Cell Count” value (HEK-293T; [5]) was 1114 and 636, the “Population Apoptotic (%)” value (HEK-293T; [6]) was 33% and 23% and the “Population Fragmented Nuclei (%)” value (HEK-293T; [6]) was 17% and 14%. For the same compound, the “Population Healthy Nuclei (%)” value (HEK-293T; [6]) was 75% and 78%, the “Population Hoechst High Intensity Objects (%)” value (HEK-293T; [6]) was 4% and the “Population Membrane Permeable-Phenotype (%)” value (HEK-293T; [6]) was 2% and 1%. For the same compound, the “Population Mitochondria Different-Phenotype (%)” value (HEK-293T; [6]) was 32% and 21%, the “Population Mitotic Cells (%)” value (HEK-293T; [6]) was 66% and 76% and the “Population Normal (%)” value (HEK-293T; [6]) was 95%. The “Population Pyknosed Nuclei (%)” value (HEK-293T; [6]) was 7%, the “Population Tubulin-Different-Phenotype (%)” value (HEK-293T; [6]) was 17% and 11% and the “Total Cell Count” value (HEK-293T; [6]) was 693 and 778. For the same compound, the “Population Apoptotic (%)” value (U2OS; [1]) was 88% and 94%, the “Population Fragmented Nuclei (%)” value (U2OS; [1]) was 21% and 18% and the “Population Healthy Nuclei (%)” value (U2OS; [1]) was 70% and 69%. For the same compound, the “Population Hoechst High Intensity Objects (%)” value (U2OS; [1]) was 2% and 1%, the “Population Membrane Permeable-Phenotype (%)” value (U2OS; [1]) was 4% and 5% and the “Population Mitochondria Different-Phenotype (%)” value (U2OS; [1]) was 2% and 7%. The “Population Mitotic Cells (%)” value (U2OS; [1]) was 11% and 5%, the “Population Normal (%)” value (U2OS; [1]) was 97% and 98% and the “Population Pyknosed Nuclei (%)” value (U2OS; [1]) was 7% and 12%. For the same compound, the “Population Tubulin-Different-Phenotype (%)” value (U2OS; [1]) was 1% and 8%, the “Total Cell Count” value (U2OS; [1]) was 235 and 159 and the “Population Apoptotic (%)” value (U2OS; [2]) was 86% and 72%. The “Population Fragmented Nuclei (%)” value (U2OS; [2]) was 25% and 15%, the “Population Healthy Nuclei (%)” value (U2OS; [2]) was 67% and 74% and the “Population Hoechst High Intensity Objects (%)” value (U2OS; [2]) was 3% and 0%. For the same compound, the “Population Membrane Permeable-Phenotype (%)” value (U2OS; [2]) was 12% and 4%, the “Population Mitochondria Different-Phenotype (%)” value (U2OS; [2]) was 2% and 5% and the “Population Mitotic Cells (%)” value (U2OS; [2]) was 13% and 27%. For the same compound, the “Population Normal (%)” value (U2OS; [2]) was 96% and 99%, the “Population Pyknosed Nuclei (%)” value (U2OS; [2]) was 7% and 9% and the “Population Tubulin-Different-Phenotype (%)” value (U2OS; [2]) was 6% and 7%. The “Total Cell Count” value (U2OS; [2]) was 216 and 114, the “Population Apoptotic (%)” value (U2OS; [3]) was 95% and 100% and the “Population Fragmented Nuclei (%)” value (U2OS; [3]) was 22% and 15%. For the same compound, the “Population Healthy Nuclei (%)” value (U2OS; [3]) was 69% and 74%, the “Population Hoechst High Intensity Objects (%)” value (U2OS; [3]) was 1% and 0% and the “Population Membrane Permeable-Phenotype (%)” value (U2OS; [3]) was 8% and 10%. The “Population Mitochondria Different-Phenotype (%)” value (U2OS; [3]) was 2% and 5%, the “Population Mitotic Cells (%)” value (U2OS; [3]) was 4% and 0% and the “Population Normal (%)” value (U2OS; [3]) was 98% and 100%. For the same compound, the “Population Pyknosed Nuclei (%)” value (U2OS; [3]) was 7% and 10%, the “Population Tubulin-Different-Phenotype (%)” value (U2OS; [3]) was 4% and 9% and the “Total Cell Count” value (U2OS; [3]) was 273 and 188.
